PAFAH1B3 FP inh = PAFAH1B3 (human) inhibition | Q15102 | recombinant PAFAH1B3, FP-rhodamine probe, fluorescence polarization | inhibition, % at 3.39 µM | 340,000 tested, 0.28% active | AID 492972;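 active means inhibition above the screen-wide average of all tested compounds plus 3 SD, cut at about 25% in these data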
PAFAH2 FP inh = PAFAH2 (human) inhibition | inhibition, % at 3.39 µM | Q99487 | recombinant PAFAH2, FP-rhodamine activity probe, fluorescence polarization | 340,000 tested, 0.99% active | AID 492956;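 active means inhibition above the mean over all tested compounds plus 3 SD, cut at about 30% in these data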;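 further: inhibitors block probe labeling of enzyme so polarization drops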
Apaf1 inhib = human Apaf-1 inhibition; O14727; reconstituted apoptosome caspase-3 activity, DEVD-Rh110 fluorescence; inhibition, % at 20 µM; 330,000 tested, 0.71% active; active means inhibition of at least 40% at 20 µM
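Material: cell-free apoptosome with Apaf-1, procaspase-3 and caspase-9; Buffer or medium: Hepes pH 7.5 with detergent and BSA; Reagent: cytochrome c trigger plus (Z-DEVD)2-Rh110 caspase-3 substrate; Times: compound with Apaf-1, dATP, procaspase-3 30 min, then 50 min reaction, room temperature; Technique: Rh110 fluorescence intensity.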
PAFAH1B2 inh = inhibitors of human PAFAH1B2 | P68402 | 340,000 tested, 1.2% active | recombinant PAFAH1B2, FP-rhodamine activity probe, fluorescence polarization | inhibition, % at 3.39 µM;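 active means inhibition above the mean of all tested compounds plus 3 SD, cut at about 24% in these data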
TDP2 absorb = blocks human TDP2 phosphodiesterase activity; O95551; inhibition, % at 12.8 µM; recombinant TDP2, T5PNP hydrolysis, p-nitrophenol absorbance 415 nm; 370,000 tested, 0.34% active;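 active means inhibition above the mean of all tested compounds plus 3 SD, set per campaign, cut at about 25% in these data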
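Test system: Human TDP2 enzyme | Reagent: 5 mM T5PNP | Compound dosing: 12.8 µM single point, 1% DMSO | Incubation: Enzyme reaction with compound for 2 h at 37 °C | Technique: p-Nitrophenol epi absorbance | Read-out: % inhibition relative to enzyme-containing and enzyme-free wells | Benchmarks: High control without enzyme, low control DMSO plus TDP2 | Replicates: Singlicate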
Apaf-1 inh conf2 = Apaf-1 inhibition, single-dose confirmed. shares compounds with Apaf1 inhib. reconstituted apoptosome, caspase-3 DEVD-Rh110 fluorescence. inhibition, % at 20 µM. 1,800 tested, 25% active;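 active means mean inhibition of at least 40% at 20 µM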
Rh110 quench = counter-screen for Apaf-1 inhibitors: fluorescence interference. activation (fluorescence interference), % at 20 µM. shares compounds with Apaf1 inhib. AID 504615. 1,800 tested, under 10 active. Rh110 fluorescence interference, quenched caspase reaction;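 active means signal rise of 40% or more at 20 µM, treated as a fluorescence artifact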
Fluor interf inh = shows fluorescence interference in the Apaf-1 inhibitor assay format; shares compounds with Apaf1 inhib; fluorescence interference counterscreen, Apaf-1 assay format; IC50, µM; 460 tested, under 10 active; AID 588538; call rule not given here
Of the large screens only hits and unclear results are named; the others gave an inactive call (follow-up assays come after a bar, where shown). The list is not random: actives were taken first. Their share in the collection is about 2.3%.

O=C(O)c1ccc2c3c(ncnc13)-c1ccccc1C2=O	Apaf1 inhib 44 (no result: PAFAH1B3 FP inh, PAFAH2 FP inh, PAFAH1B2 inh, TDP2 absorb) | Apaf-1 inh conf2 inactive | Rh110 quench inactive
Cc1ccc2[nH]c3c(c2c1)CN(C(=O)CN1CCCc2ccccc21)CC3	Apaf1 inhib 78 | Apaf-1 inh conf2 inactive | Rh110 quench inactive
CC(C)n1cnc2c(NCc3ccccc3)cc(Cc3ccc(F)cc3)cc21	none
C=C(C)Cc1c(C)c(C#N)c2[nH]c3ccccc3n2c1=O	Apaf1 inhib 62 | Apaf-1 inh conf2 45 | Rh110 quench inactive | Fluor interf inh inactive
O=C(C[C@H]1C[C@H](C(=O)N2CCOCC2)[C@@]2(CCC3CCCC3)c3[nH]c4cc(-c5ccco5)ccc4c3CCN2C1=O)NCCCn1ccnc1	Apaf1 inhib 62 | Apaf-1 inh conf2 inactive | Rh110 quench inactive
COC(=O)[C@]12C[C@H](CC(=O)NCC34CC5CC(CC(C5)C3)C4)C(=O)N(Cc3ccco3)C1=C[C@H](C1CCCC1)O[C@@H]2C	none (no result: PAFAH1B3 FP inh, PAFAH2 FP inh, Apaf1 inhib, PAFAH1B2 inh)
O=C1Nc2cc(Cl)c(Cl)cc2N(O)N1c1cccc(Cl)c1	Apaf1 inhib 44 | Apaf-1 inh conf2 inactive | Rh110 quench inactive
NC1=NC[C@H](c2ccccc2)N1CCc1cc(C(F)(F)F)cc(C(F)(F)F)c1	Apaf1 inhib 54 | Apaf-1 inh conf2 inactive | Rh110 quench inactive
COC(=O)[C@]1(CNC(=O)NCCc2ccc(OC)c(OC)c2)CC(=O)N(C)[C@@H]1c1ccccc1	none (no result: PAFAH1B3 FP inh, PAFAH2 FP inh, Apaf1 inhib, PAFAH1B2 inh)
COc1ccc(CN=Cc2[nH]c3ccc(Br)c(Cl)c3c2O)cc1	Apaf1 inhib 45 | Apaf-1 inh conf2 41 | Rh110 quench inactive | Fluor interf inh inactive
COc1ccc2[nH]c3c(c2c1)CCN1C(=O)C(CC(=O)NC(C)(C)C)C[C@H](C(=O)N2CCOCC2)[C@@]31CCC1CCCC1 (stereo partly drawn)	none
O=C(O)c1ccc(S(=O)(=O)/N=C2\C=C(Nc3ccccc3F)C(=O)c3ccccc32)cc1	PAFAH1B3 FP inh 61, PAFAH2 FP inh 72, Apaf1 inhib 96, PAFAH1B2 inh 58, TDP2 absorb 89 | Apaf-1 inh conf2 98 | Rh110 quench inactive | Fluor interf inh inactive
N#Cc1c(N)n(CCNC(=O)c2ccc(Cl)cc2)c2nc3ccccc3nc12	Apaf1 inhib 67 | Apaf-1 inh conf2 inactive | Rh110 quench inactive
O=C(CNC(=O)c1cccc(Br)c1)N/N=C/c1cccs1	none
COc1cccc2sc3cc(C#CC4(O)CCCCC4)ccc3c(=O)c12	Apaf1 inhib 40 | Apaf-1 inh conf2 inactive | Rh110 quench inactive
CCCCOc1ccc(CNC(=O)NS(=O)(=O)c2ccc(OCC)cc2)cc1	none
COc1ccc(CCN2C(=O)c3[nH]nc(-c4ccccc4O)c3C2c2cccc(Cl)c2)cc1 (stereo not drawn)	Apaf1 inhib 41 | Apaf-1 inh conf2 inactive | Rh110 quench inactive
NC(=O)[C@H](Cc1cc2ccccc2s1)NC(=O)[C@@H]1CC2(CC(c3cccc(NC(=O)[C@@H]4CCC(=O)N4)c3)=NO2)CN1C(=O)/C=C/c1c(F)cccc1Cl (stereo partly drawn)	Apaf1 inhib 47 (no result: TDP2 absorb) | Apaf-1 inh conf2 inactive | Rh110 quench inactive
CCOC(=O)/C(=N/Nc1ccc(C)cc1)S(=O)(=O)c1ccc(Cl)cc1	none
CCO[C@@H]1OC(C(=O)N2CCN(Cc3ccc4c(c3)OCO4)CC2)=C[C@H](c2ccc(C(F)(F)F)cc2)[C@H]1CCCO	Apaf1 inhib 42 | Apaf-1 inh conf2 inactive | Rh110 quench inactive
Clc1cc(Br)ccc1OCCN1CCOCC1	none
C/C(=C\C(=O)c1ccc(Cl)cc1)Nc1ccc(N2CCOCC2)cc1	none
CCOC(=O)c1csc(NC(=O)C2CCCN(S(=O)(=O)c3ccccc3[N+](=O)[O-])C2)n1 (stereo not drawn)	none (no result: PAFAH1B3 FP inh, PAFAH2 FP inh, Apaf1 inhib, PAFAH1B2 inh)
N#Cc1c(N)n(CCOC(=O)c2cccc(Br)c2)c2nc3ccccc3nc12	Apaf1 inhib 46 | Apaf-1 inh conf2 inactive | Rh110 quench inactive
CC(C)CCNC(=O)C(c1ccc(O)cc1)N(C(=O)C1COc2ccccc2O1)c1cccc(O)c1 (stereo not drawn)	none
CCN(CC(=O)Nc1c(F)cccc1F)C(=O)Cc1ccsc1	Apaf1 inhib 52 | Apaf-1 inh conf2 42 | Rh110 quench inactive | Fluor interf inh inactive
Cc1cc2cc(CNC(=O)Nc3ccc(Cl)c(Cl)c3)ccc2n1C	Apaf1 inhib 62 | Apaf-1 inh conf2 inactive | Rh110 quench inactive

Source: PubChem BioAssay
